# Screens: PubChem, The Scripps Research Institute Molecular Screening Center
# RBBP9 inhibitor: human RBBP9 inhibitors, primary screen, biochemical, fluorescence polarization, FP-Rh probe, HTS; Serine hydrolase RBBP9 (Homo sapiens), O75884; AID 1515, 2009; hit rate 0.2% among 220,000; inhibition, % at 7.94 µM; recombinant RBBP9;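 active = inhibition above the campaign mean of all tested compounds plus 3 SD, cut at about 14% in these data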
#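 Measured by – fluorescence polarization · Test system – RBBP9 protein · Input – 2.5 µM RBBP9 dispensing solution, before mixing · Measure – percent inhibition from mP, scaled between DMSO and no-protein wells · Benchmarks – DMSO-treated enzyme wells and wells lacking RBBP9 · Times – preincubation 30 min plus labeling 45 min at 25 °C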
# PAD4 FP inh: human PAD4 inhibitors, primary screen, biochemical, fluorescence polarization, 1536-well format; Protein-arginine deiminase type-4 (Homo sapiens), Q9UM07; recombinant PAD4, RCA probe fluorescence polarization; inhibition, % at 6.36 µM; hit rate 0.41% among 330,000; AID 485272, 2010;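 active = percent inhibition above a cutoff equal to the mean of all tested compounds plus 3 SD, cut at about 15% in these data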
# SIAE primary: human SIAE inhibitors, primary screen, biochemical, fluorescence polarization, FP-Rh probe, 1536-well HTS. Sialate O-acetylesterase (Homo sapiens), Q9HAT2. SIAE FP-Rh probe binding. inhibition, % at 9.66 µM. hit rate 0.69% among 370,000. AID 1053197, 2014;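 active = inhibition above a cutoff: mean of compounds within the control limits plus 3 SD of those, cut at about 17% in these data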
# Target sequence (Q9HAT2 whole entry, looked up): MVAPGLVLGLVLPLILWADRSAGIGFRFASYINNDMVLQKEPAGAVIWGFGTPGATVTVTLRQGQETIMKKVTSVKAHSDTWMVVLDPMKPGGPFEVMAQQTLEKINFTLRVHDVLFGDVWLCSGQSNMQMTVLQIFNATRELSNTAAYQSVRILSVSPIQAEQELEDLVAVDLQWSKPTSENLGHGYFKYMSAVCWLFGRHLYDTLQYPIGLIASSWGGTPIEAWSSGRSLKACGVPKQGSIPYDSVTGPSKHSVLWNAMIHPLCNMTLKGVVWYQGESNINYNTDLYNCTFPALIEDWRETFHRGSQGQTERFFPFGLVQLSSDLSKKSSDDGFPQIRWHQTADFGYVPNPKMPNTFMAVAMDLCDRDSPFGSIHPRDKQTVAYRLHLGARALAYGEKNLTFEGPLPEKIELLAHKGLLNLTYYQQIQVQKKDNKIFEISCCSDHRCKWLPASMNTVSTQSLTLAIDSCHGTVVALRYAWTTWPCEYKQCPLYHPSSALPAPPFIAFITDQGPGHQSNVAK
# PRMT1 inh: PRMT1 methyltransferase inhibitors, primary screen, biochemical, fluorescence polarization. Protein arginine N-methyltransferase 1 (Homo sapiens), Q99873. recombinant PRMT1, activity-based probe fluorescence polarization. inhibition, % at 2.79 µM. hit rate 1.3% among 370,000. AID 652257, 2013;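 active = inhibition above about 21% made by adding two undisclosed values, limit read from the data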
# GSTO1 inh: inhibitors of recombinant GSTO1, primary screen, counter-screen for RBBP9 inhibitor project, biochemical, fluorescence polarization; Glutathione S-transferase omega-1 (Homo sapiens), P78417; activity-based probe fluorescence polarization; inhibition, % at 5.96 µM; hit rate 1.1% among 300,000; AID 1974, 2009;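 active = inhibition above the campaign mean inhibition plus 3 SD, cut at about 35% in these data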
# PRMT1 inh conf: PRMT1 methyltransferase inhibitors, confirmation, biochemical, fluorescence polarization, triplicate. shares compounds with PRMT1 inh. recombinant His-PRMT1, activity-based probe fluorescence polarization. inhibition, % at 2.79 µM. hit rate 42% among 3,300. AID 687036, 2013;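 active = mean inhibition across replicates above the hit cutoff derived for the earlier primary screen, cut at about 22% in these data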
# Hits are given with their value; 0 = inactive; - = no result given. Compounds with a hit are over-represented: about 2.7% of the library has one in this group of screens.
SMILES,RBBP9 inhibitor,PAD4 FP inh,SIAE primary,PRMT1 inh,GSTO1 inh,PRMT1 inh conf
CC(=O)c1cccc(NC(=O)C2C3C=CC(C3)C2C(=O)O)c1 (stereo not drawn),0,0,0,0,0,-
COC(=O)CCCC1=CC2=CC(=O)C(C)(OC(=O)c3ccco3)C(=O)C2=CO1 (stereo not drawn),-,0,-,-,0,-
O=C(O)c1ccc2c(c1)C1C=CCC1C(c1cc3c(cc1Br)OCO3)N2 (stereo not drawn),0,0,0,0,0,-
O=C1NC(=S)S/C1=C\C=C\c1ccc([N+](=O)[O-])o1,0,-,0,43,-,28
O=C(O)CCC(=O)NNC(=O)CCC(=O)NCc1ccccc1,0,0,0,0,0,-
C=C(C)c1cccc(C(C)(C)NC(=O)Nc2ccc(C(C)=O)cc2)c1,0,0,0,0,0,-
COc1ccc(OC)c(C2Nc3c(Cl)ccc(C(=O)O)c3C3C=CCC32)c1 (stereo not drawn),0,0,0,46,0,28
CC1(C)Cc2[nH]c(=S)c(C#N)cc2CO1,0,0,0,41,0,24
Cc1ccc(S(=O)(=O)C=CS(=O)(=O)c2ccc(C)cc2)cc1,-,-,0,90.2,-,94.7
OCCC1CN(CC#Cc2ccccc2)CCN1Cc1ccccc1F (stereo not drawn),-,0,0,0,0,-
CCN(C(=O)CN1CCCc2cc(C)ccc21)c1c(N)n(Cc2ccccc2)c(=O)[nH]c1=O,-,-,0,29.9,-,0
CCCN(CCC)CCCNC(=O)CC(C(=O)N1CCc2ccccc21)n1ccnc1 (stereo not drawn),0,0,0,0,0,-
O=C(Nc1ccncc1)c1ccc2ncsc2c1,-,0,0,0,0,-
CCOc1ccc(N2C(=O)CC(SCC(=O)O)C2=O)cc1 (stereo not drawn),0,0,0,0,0,-
Cc1ccc(OCC(=O)Sc2ccc(C)cc2)cc1,0,0,0,0,0,-
COc1ccccc1NC(=O)/C=C\c1ccco1,-,0,0,0,0,-
COc1ccc(S[C@]2(C(=O)N3CCCC3)CC(=O)N(C(=O)c3ccccc3)[C@@H]2c2ccc(OC)cc2)cc1,-,-,0,73.7,-,72.6
CCCC(c1nnnn1CCOC)N(Cc1cc2cc(C)c(C)cc2[nH]c1=O)CC1CCCO1 (stereo not drawn),0,0,0,26.4,0,0
Cc1c(N)cc(N)cc1C(=O)O,0,0,0,32.3,0,0
C=CC[C@@H](CC(=O)NCCO)C(=O)NC[C@@H](OC(=O)[C@H](CC=C)CC(=O)OC(C)(C)C)c1ccccc1,-,0,0,0,-,-
CNC(=O)c1nnsc1S(=O)(=O)c1ccc(Cl)cc1,0,-,0,78,-,72
COc1cccc(C2Nc3c(F)cc(Br)cc3C3C=CCC32)c1OC (stereo not drawn),0,0,0,0,0,-
Cc1n[nH]c(=S)n(NC(=O)/C=C/C(=O)Nn2c(=S)[nH]nc(C)c2=O)c1=O,0,-,0,29,-,30
Cn1cc(S(=O)(=O)N2CCN(c3cccc(Cl)c3)CC2)c(=O)n(C)c1=O,0,0,0,0,0,-
O=C(C(=O)N1CCN(C(=O)c2ccccc2C(F)(F)F)CC1)c1cccc(C(F)(F)F)c1,-,-,0,0,-,-
SMILES,RBBP9 inhibitor,PAD4 FP inh,SIAE primary,PRMT1 inh,GSTO1 inh,PRMT1 inh conf
O=[N+]([O-])c1cnc(Sc2ccncn2)s1,0,0,0,26,0,31
C#CCCc1cscc1/C=[N+](\[O-])c1ccc(C(=O)OCC)cc1,-,0,0,0,-,-
CCOC(=O)c1ccc(/[N+]([O-])=C/c2ccccc2)cc1,-,0,0,24.8,-,0
CCCCN=Cc1c(C)[nH]n(-c2ccccc2)c1=S,0,0,0,26,0,0
Cc1ccc(NC(=O)CSc2ncc3ccccn23)cc1C,0,0,0,28.0,0,0
Fc1c(F)c(F)c(SCn2cc(Br)cn2)c(F)c1F,-,0,0,0,-,-
COc1ccc(NC(=O)CSc2nnnn2C2CC2)cc1S(=O)(=O)N1CCOCC1,-,0,0,38,-,0
CC1CCC2C(=O)N(c3ccc(S(=O)(=O)c4ccccc4)cc3)C(=O)C2C1 (stereo not drawn),0,0,0,44.9,0,0
CCc1[nH]c(=O)[nH]c1C(C)S(=O)(=O)c1ccc(C)cc1 (stereo not drawn),0,0,0,43,0,34
CC1=C(C(=O)Nc2cc(C(=O)N(C)Cc3ccccc3)ccc2C)SCCO1,-,0,0,0,0,-
[N-]=C=C1C(=S)NC(=O)[C@H]([n+]2ccccc2)[C@H]1c1ccc(Cl)cc1,0,0,0,25,0,32
O=P(c1ccccc1)(c1ccccc1)c1nc(-c2ccccc2)oc1N1CCOCC1,0,0,0,0,0,-
COCCNC(=O)c1ccc(C)c(S(=O)(=O)Nc2ccc(C)cc2)c1,0,0,0,36,0,0
CCOC(=O)c1c(N2C(=O)CC(Sc3ccccc3C(=O)O)C2=O)sc2c1CCCC2 (stereo not drawn),0,0,0,53,0,52
O=C(Nc1cccc(C(=O)O)c1)/C(=C\c1ccco1)NC(=O)c1ccccc1Cl,-,0,0,30,0,0
Cc1ccc(C)c(-n2c3nc(=O)[nH]c(=O)c-3cc3cc([N+](=O)[O-])ccc32)c1,0,0,0,26,0,0
CCN(CC)c1ccc(/C=C(/C#N)c2nc3ccccc3[nH]2)c(OC(C)C)c1,0,0,0,40.7,0,0
FC(F)(F)c1ccc(CN2CCN(Cc3ccco3)CC2)cc1,-,0,0,0,0,-
O=C(CCn1nnnc1CN1CCOCC1)N1CCC(c2cccc(Cl)c2)C1 (stereo not drawn),-,0,0,0,0,-
O=C(NCc1ccncc1)C1COc2ccccc2O1 (stereo not drawn),0,0,0,0,0,-
Cc1cccc(C)c1Nc1nnc(SCC(=O)Nc2cc(S(=O)(=O)N3CCCCC3)ccc2Cl)s1,0,0,0,0,0,-
CC[C@]1(C(=O)OC)[C@H]2C(=O)N(Cc3ccccc3)C(=O)[C@H]2[C@H]2CN=C(SCC(=O)c3ccccc3)N21,-,0,0,54,-,58
O=C1/C(=C\c2cc([N+](=O)[O-])ccc2O)SC(=S)N1Cc1ccc(Cl)cc1,-,0,0,26.1,0,33.2
Cc1ccc(S(=O)(=O)N2CCN(C(=O)C3CCCO3)CC2)cc1 (stereo not drawn),-,0,0,0,0,-
Oc1cc(NCc2ccc(F)cc2)cc2cccnc12,-,0,0,0,-,-
CC(C)(C)OC(=O)NCc1cc(F)ccc1/C=C/S(=O)(=O)NCc1ccccc1,-,-,0,0,-,-
